# According to paper PMC8343189 (Acta Pharmaceutica Sinica. B, 2020):
# pIC50: −log10 of the molar value.
# How the values were obtained:
# ANO1 = target: T1, ANO1 (Homo sapiens, UniProt Q5XXA6, DEL476-501); experiment: YFP fluorescence quenching assay in ANO1-overexpressing FRT cell line; type: cell-based
# T1 sequence (Q5XXA6 with tags, fused parts or gaps isoform Q5XXA6-5 DEL539-564): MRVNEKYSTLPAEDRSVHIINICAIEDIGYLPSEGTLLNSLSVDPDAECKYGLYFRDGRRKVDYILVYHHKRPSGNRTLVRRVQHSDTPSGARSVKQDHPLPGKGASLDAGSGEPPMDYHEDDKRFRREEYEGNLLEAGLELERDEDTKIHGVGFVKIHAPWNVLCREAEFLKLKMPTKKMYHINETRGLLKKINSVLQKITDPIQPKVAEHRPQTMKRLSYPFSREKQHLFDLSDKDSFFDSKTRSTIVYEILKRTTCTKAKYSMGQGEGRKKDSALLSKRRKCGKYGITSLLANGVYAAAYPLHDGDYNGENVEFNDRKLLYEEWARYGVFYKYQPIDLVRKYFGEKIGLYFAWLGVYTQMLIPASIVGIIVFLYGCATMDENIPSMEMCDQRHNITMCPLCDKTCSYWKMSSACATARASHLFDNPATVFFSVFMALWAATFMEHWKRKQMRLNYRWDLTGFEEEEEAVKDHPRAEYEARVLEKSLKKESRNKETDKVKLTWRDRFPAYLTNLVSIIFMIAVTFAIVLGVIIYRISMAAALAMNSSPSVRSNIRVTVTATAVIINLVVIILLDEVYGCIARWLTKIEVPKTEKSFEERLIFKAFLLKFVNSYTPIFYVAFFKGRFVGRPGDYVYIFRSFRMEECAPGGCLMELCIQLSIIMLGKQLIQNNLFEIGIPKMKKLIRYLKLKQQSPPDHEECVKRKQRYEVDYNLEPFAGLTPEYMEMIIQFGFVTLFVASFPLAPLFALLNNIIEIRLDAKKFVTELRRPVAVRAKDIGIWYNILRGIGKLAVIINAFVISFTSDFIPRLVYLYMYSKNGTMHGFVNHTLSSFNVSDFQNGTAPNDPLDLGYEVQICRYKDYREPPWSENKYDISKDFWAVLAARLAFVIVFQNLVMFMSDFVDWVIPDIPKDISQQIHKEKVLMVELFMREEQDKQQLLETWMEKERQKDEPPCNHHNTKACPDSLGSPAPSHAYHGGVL
# [1] = system: intracellular Ca^2+ concentration; experiment: Intracellular Ca^2+ fluorescence; type: cell-based; conditions: 30 μmol/L compound, 200 μmol/L ATP, Cal520, control 2.3 folds
# SD rats [2] = experiment: Formalin test on rat; type: in vivo; conditions: for number of foot lifts, phase 2: phase 2, vehicle 121 foot lifts
# How it was run: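 30 min later, 50 μL 5% formalin injected into the left paw; controls received saline. Foot lifts counted over phase 1 (0–10 min) and phase 2 (10–60 min). Mean ± SD; ANOVA vs vehicle.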
# SD rats [3] = experiment: Chronic constriction injury model; type: in vivo; conditions: rat CCI, Electronic Von Frey, vehicle 11.5
# CHO cells = experiment: SRB proliferative cytotoxicity in CHO cells; type: cell-based, Chinese Hamster; conditions: 72 h
# How it was run: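 CHO cells in DMEM with 10% FBS, seeded overnight, then exposed to test compound or DMSO vehicle for 72 h. Cells fixed with 10% TCA for 1 h at 4 °C and stained with 0.4% SRB in 1% acetic acid for 15 min in the dark. Washed with acetic acid, dye dissolved in 10 mmol/L Tris-base, absorbance read at 540 nm. n = 3, mean ± SEM, t-test vs DMSO control.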
# [4] = Stability under different pH conditions; type: physicochemical; conditions: 37 °C, 100 μmol/L, mean ± SD, n = 3
# How it was run: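 Test compound diluted to 100 μmol/L in phosphate buffers at pH 1.0, 4.0, 6.8, 7.4 and 9.0 and held in a 37 °C water bath. HPLC−UV peak area measured at 0, 2 and 5 h; residual expressed relative to the 0 h peak area.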
Structure (SMILES),pIC50 (ANO1),further results
"CC(C)(C)c1ccc(C(=O)Nc2scc(-c3ccc(C(C)(C)C)cc3)c2C(=O)O)cc1 [Compound 36, 2-(4-(tert-Butyl)benzamido)-4-(4-(tert-butyl)phenyl) thiophene-3-carboxylic acid]",5.44,
"Cc1ccc(C(=O)Nc2scc(-c3ccc(Cl)cc3)c2C(=O)O)c2ccccc12 [Compound 46, 4-(4-Chlorophenyl)-2-(4-methyl-1-naphthamido) thiophene-3-carboxylic acid]",4.84,
"CCOC(=O)C1=C(COCCN)NC(C)=C(C(=O)OC)C1c1ccccc1Cl (stereo not shown) [Amlodipine, reference compound]",,maximum relative fluorescence units (RFU) vs initial value (Ca^2+ influx) [1]: remained unchanged
"CC(C)(C)c1ccc(C(=O)Nc2scc(-c3ccc4ccccc4c3)c2C(=O)O)cc1 [Compound 39, 2-(4-(tert-Butyl)benzamido)-4-(naphthalen-2-yl) thiophene-3-carboxylic acid]",5.89,
CC(C)C[C@H](CN)CC(=O)O [Pregabalin],,"number of foot lifts, phase 2 (SD rats [2]; 40 mg/kg i.g.): 44 foot lifts; PTI, pain threshold rate change (%) of 1 h compared to 0 h (SD rats [3]; 40 mg/kg i.g.): 60.4%"
CCc1c(C)nc(SCC(=O)Nc2nc(-c3ccc(OC)cc3)cs2)[nH]c1=O [Compound T16Ainh-A01],,effect on CHO cell proliferation (CHO cells; 1 and 3 μmol/L): weak effect
"CC(C)(C)c1ccc(C(=O)Nc2scc(-c3ccc(C(F)(F)F)cc3)c2C(=O)O)cc1 [Compound 35, 2-(4-(tert-Butyl)benzamido)-4-(4-(trifluoromethyl)phenyl) thiophene-3-carboxylic acid]",< 4.00,
"O=C(O)c1c(NC(=O)c2cccc3ccccc23)sc2c1-c1ccccc1C2 [Compound 51, 2-(1-Naphthamido)-8H-indeno [2,1-b] thiophene-3-carboxylic acid]",5.66,
"COc1ccc2c(c1)Cc1sc(NC(=O)c3ccc(C(C)(C)C)cc3)c(C(=O)O)c1-2 [Compound 48, 2-(4-(tert-Butyl)benzamido)-6-methoxy-8H-indeno [2,1-b] thiophene-3-carboxylic acid]",4.54,
"O=C(Nc1scc(-c2ccc(Cl)cc2)c1C(=O)O)c1ccc(Cl)cc1Cl [Compound 44, 4-(4-Chlorophenyl)-2-(2,4-dichlorobenzamido)thiophene-3-carboxylic acid]",5.91,
"CC(C)(C)c1ccc(C(=O)Nc2scc(-c3ccc(F)cc3)c2C(=O)O)cc1 [Compound 33, 2-(4-(tert-Butyl)benzamido)-4-(4-fluorophenyl) thiophene-3-carboxylic acid]",5.02,
"CC(C)(C)c1ccc(C(=O)Nc2scc(-c3ccc(Cl)cc3)c2C(=O)O)cc1 [Compound 34, 2-(4-(tert-Butyl)benzamido)-4-(4-chlorophenyl) thiophene-3-carboxylic acid]",5.87,
"O=C(Nc1sc2c(c1C(=O)O)-c1ccccc1C2)c1cccs1 [Compound 49, 2-(Thiophene-2-carboxamido)-8H-indeno [2,1-b] thiophene-3-carboxylic acid]",4.95,
"O=C(Nc1sc2c(c1C(=O)O)-c1ccccc1C2)c1ccc2ccccc2c1 [Compound 50, 2-(2-Naphthamido)-8H-indeno [2,1-b] thiophene-3-carboxylic acid]",5.72,
"CC(C)(C)c1ccc(C(=O)Nc2sc3c(c2C(=O)O)-c2ccccc2C3(C)C)cc1 [Compound 52, 2-(4-(tert-Butyl)benzamido)-8,8-dimethyl-8H-indeno [2,1-b] thiophene-3-carboxylic acid]",5.48,
"COc1ccc(C(=O)Nc2scc(-c3ccc(C(C)(C)C)cc3)c2C(=O)O)cc1 [Compound 41, 4-(4-(tert-Butyl)phenyl)-2-(4-methoxybenzamido) thiophene-3-carboxylic acid]",5.64,
"O=C(Nc1scc(-c2ccc(Cl)cc2)c1C(=O)O)c1cccs1 [Compound 45, 4-(4-Chlorophenyl)-2-(thiophene-2-carboxamido) thiophene-3-carboxylic acid]",5.76,
"CC(C)(C)c1ccc(C(=O)Nc2scc(-c3ccc(Cl)cc3Cl)c2C(=O)O)cc1 [Compound 38, 2-(4-(tert-Butyl)benzamido)-4-(2,4-dichlorophenyl) thiophene-3-carboxylic acid]",< 4.00,
"O=C(Nc1scc(-c2ccc(Cl)cc2)c1C(=O)O)c1ccc2ccccc2c1 [Compound 43, 2-(2-Naphthamido)-4-(4-chlorophenyl) thiophene-3-carboxylic acid]",5.61,
"CC(C)(C)c1ccc(C(=O)Nc2scc(-c3ccc(-c4ccccc4)cc3)c2C(=O)O)cc1 [Compound 37, 4-([1,1′-Biphenyl]-4-yl)-2-(4-(tert-butyl)benzamido) thiophene-3-carboxylic acid]",5.64,
CCOC(=O)Nc1ccc(NCc2ccc(F)cc2)nc1N [Flupirtine],,"number of foot lifts, phase 2 (SD rats [2]; 200 mg/kg i.g.): 74 foot lifts; PTI, pain threshold rate change (%) of 1 h compared to 0 h (SD rats [3]; 100 mg/kg i.g.): 36.2%"
"CC(C)(C)c1ccc(C(=O)Nc2sc3c(c2C(=O)O)-c2ccccc2CC3)cc1 [Compound 53, 2-(4-(tert-Butyl)benzamido)-4,5-dihydronaphtho [2,1-b] thiophene-1-carboxylic acid]",5.29,
"CC(C)(C)c1ccc(C(=O)Nc2sc3c(c2C(=O)O)-c2ccccc2C3)cc1 [Compound 47, 2-(4-(tert-Butyl)benzamido)-8H-indeno [2,1-b] thiophene-3-carboxylic acid]",4.90,
"CC(C)(C)C1CCc2c(sc(NC(=O)c3ccco3)c2C(=O)O)C1 (stereo not shown) [Compound 1, 6-(tert-Butyl)-2-(furan-2-carboxamido)-4,5,6,7-tetrahydrobenzo[b]thiophene-3-carboxylic acid, reference compound]",,"analgesic effect in phase 2 compared with vehicle (SD rats [2]; 80 mg/kg i.g., phase 2): no significant analgesic effect; number of foot lifts, phase 2 (SD rats [2]; 80 mg/kg i.g.): 84 foot lifts; effect on CHO cell proliferation (CHO cells; all concentrations tested): inhibited cell proliferation; 5 h residual compound under different pH (%) pH 1.0 ([4]; pH 1.0, 5 h): 93.8 ± 4.0%; 5 h residual compound under different pH (%) pH 4.0 ([4]; pH 4.0, 5 h): 85.3 ± 8.1%; 5 h residual compound under different pH (%) pH 6.8 ([4]; pH 6.8, 5 h): 94.9 ± 2.9%; 5 h residual compound under different pH (%) pH 7.4 ([4]; pH 7.4, 5 h): 98.7 ± 0.7%; 5 h residual compound under different pH (%) pH 9.0 ([4]; pH 9.0, 5 h): 97.6 ± 1.2%"
"COc1ccc(-c2csc(NC(=O)c3cccs3)c2C(=O)O)cc1 [Compound 40, 4-(4-Methoxyphenyl)-2-(thiophene-2-carboxamido) thiophene-3-carboxylic acid]",4.59,
